PubChem BioAssay AID2178 (The Scripps Research Institute Molecular Screening Center, 2009)
Fewer than 10 of roughly 2,400 compounds were called active.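 The calls were made as follows: active = average inhibition across replicates above the hit cutoff set in the earlier primary screen; inactive = the rest.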 A selection follows.

molecular target: Procathepsin L (Homo sapiens) (UniProt P07711); experiment: CTSL1 protease inhibition confirmation – biochemical, QFRET, triplicate, counter-screen for PFM18AAP inhibitor project (AID 2178); settings: purified cathepsin L1, Z-Leu-Arg-MCA fluorescence; at 5.96 µM; hits give high values;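 also: 0% = median of test compound wells and 100% = Z-Phe-Ala-diazomethylketone 1 µM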
Outline: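 System – recombinant cathepsin L1, purified · Dosing – single nominal compound dose of 5.96 µM, 0.59% DMSO · Incubation – 30 min compound preincubation, then 90 min with substrate, 25 °C · Technique – fluorescence of released MCA at 0 and 90 min · Evaluation – percent inhibition from fluorescence change · Control set – full inhibition control, Z-Phe-Ala-diazomethylketone · Replicates – triplicate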

Procathepsin L (Homo sapiens), sequence (P07711 whole entry, looked up): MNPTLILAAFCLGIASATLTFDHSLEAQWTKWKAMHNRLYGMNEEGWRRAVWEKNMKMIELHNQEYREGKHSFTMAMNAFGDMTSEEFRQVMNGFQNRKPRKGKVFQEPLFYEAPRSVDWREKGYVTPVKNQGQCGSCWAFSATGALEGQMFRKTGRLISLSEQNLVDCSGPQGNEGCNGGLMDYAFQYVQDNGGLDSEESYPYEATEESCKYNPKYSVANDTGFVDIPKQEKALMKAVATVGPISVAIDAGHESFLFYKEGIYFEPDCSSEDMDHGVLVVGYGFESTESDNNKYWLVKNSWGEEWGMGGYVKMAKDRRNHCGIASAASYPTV

Compound	inhibition
COc1ccc(OC)c(Nc2nc(-c3ccc(O)c(O)c3)cs2)c1	4.97% (inactive)
Cc1cc2nc3c(=O)n(Cc4ccccc4)c(=O)[nH]c3nc2cc1N	2.68% (inactive)
Cc1cc(-c2ccc(/C=N/n3cnnc3)o2)c([N+](=O)[O-])cc1C	1.38% (inactive)
O=C(CC(n1cncn1)C(Cl)(Cl)Cl)c1ccc([N+](=O)[O-])cc1 (stereo not given)	1.47% (inactive)
Cc1ccc(Cl)cc1-c1ccc(/C=N/n2cnnc2)o1	3.57% (inactive)
COc1cc(S(=O)(=O)Nc2ncn[nH]2)ccc1Cl	0.28% (inactive)
O=[N+]([O-])c1ccc(N2CCN(c3ccc(O)cc3)CC2)c(Cl)c1	0.99% (inactive)
COc1cccc2cc(-c3cc(=O)oc4cc(C)c(O)cc34)oc12	-0.83% (inactive)
CC(=O)N(c1ccc2oc(=O)sc2c1)S(=O)(=O)c1ccc(C)cc1	-0.05% (inactive)
O=S(=O)(c1ccc(NC(=S)NN=C(C2CC2)C2CC2)cc1)N1CCOCC1	0.19% (inactive)
COc1cc(NC(=S)N2CCCC(C)C2)c(OC)cc1Cl (stereo not given)	-10.4% (inactive)
Cc1ccsc1/C=N/Nc1ccc(Cl)nn1	0.84% (inactive)
COc1ccccc1-c1nnc(SCC(=O)Nc2cc(C)on2)o1	8.93% (inactive)
O=C(N/N=C/c1ccc(O)c(O)c1)C1c2ccccc2Oc2ccccc21	-5.02% (inactive)
O=C(CN1CCN(S(=O)(=O)c2cc(Cl)ccc2Cl)CC1)c1ccc(O)c(O)c1	-1.56% (inactive)
O=C(Cn1c[n+](CC(=O)c2ccc([N+](=O)[O-])cc2)cn1)c1ccc([N+](=O)[O-])cc1	13.7% (inactive)
Cc1ccc(NC(=O)c2c(NC(=O)CCC(=O)O)sc3c2CCCCC3)cc1	5.04% (inactive)
CC/C(C)=N/Nc1nc2sc3c(c2c(=O)[nH]1)CC(C)(C)OC3	2.48% (inactive)
Cn1sc(=O)c2cc(S(=O)(=O)NC3CC3)ccc21	-0.58% (inactive)
CCOc1ccc(-n2c(O)c(/C=N/Nc3nnc(C)c(=O)[nH]3)c3ccccc3c2=O)cc1	-0.55% (inactive)
Oc1cccc(/C=N/Nc2ccc(Cl)nn2)c1O	2.12% (inactive)
Cc1c(CC(=O)N2CCN(C(=O)C3COc4ccccc4O3)CC2)c(=O)oc2c(O)c(O)ccc12 (stereo not given)	0.56% (inactive)
O=C(CSC(=S)N1CCOCC1)c1cc(Br)cc(Br)c1O	-2.37% (inactive)
CNC(=O)c1c(NC(NC(=O)c2ccco2)C(=O)c2ccc(Cl)cc2)sc2c1CCCC2 (stereo not given)	-3.32% (inactive)
N#CCC(=O)N/N=C/c1ccc(SCC(=O)Nc2ccccc2)o1	-1.02% (inactive)

Compound	inhibition
CC(=O)c1ccc(NC(=O)CCc2nnc3ccc(NCc4ccco4)nn23)cc1	-4.62% (inactive)
c1ccc(-c2ccc3c(c2)NC(C2Nc4cc(-c5ccccc5)ccc4O2)O3)cc1 (stereo not given)	0.56% (inactive)
CCN(CC)S(=O)(=O)c1cc([N+](=O)[O-])ccc1NNC(=O)Nc1ccccc1	5.14% (inactive)
COc1cc(Br)cc(/C=N/c2ncn[nH]2)c1O	-0.48% (inactive)
Oc1c(C(c2ccco2)N2CCC3(CC2)OCCO3)sc2ncnn12 (stereo not given)	-2.01% (inactive)
Cc1onc(-c2ccccc2)c1C(=O)NNC(=S)NC(=O)c1ccc(F)cc1	3.64% (inactive)
O=C(CSc1ncn[nH]1)Nc1nc(-c2cccc([N+](=O)[O-])c2)cs1	1.01% (inactive)
COc1ccc(/C=N/Nc2nc3ccccc3o2)cc1OC	-3.54% (inactive)
Cc1cc([N+](=O)[O-])c(-c2ccc(/C=N/n3cnnc3)o2)cc1Cl	5.55% (inactive)
O=C(CSc1ncn[nH]1)Nc1nsc(-c2ccccc2)n1	1.95% (inactive)
NC(=O)c1c(Nc2nc3c(F)cccc3s2)sc2c1CCCC2	3.61% (inactive)
CCOC(=O)NNc1cc(C(F)(F)F)ccn1	4.25% (inactive)
Cc1cc(/C=N/Nc2ccc([N+](=O)[O-])cn2)c(C)n1-c1cccc(C(=O)O)c1	3.84% (inactive)
S=c1[nH]c(-c2cccs2)cn1-c1ccccc1	-4.9% (inactive)
Cc1nccn1CC(=O)N/N=C/c1ccc(O)c(O)c1	5.14% (inactive)
Oc1ccc(-c2csc(Nc3cccnc3)n2)cc1	6.56% (inactive)
O=C(NNC(=O)c1ccco1)Nc1ccccc1	2.81% (inactive)
CCOCCCNC(=O)c1ccc(CS(=O)(=O)c2cccc(C(F)(F)F)c2)o1	-1.17% (inactive)
ONC(=Nc1ccccc1)c1ccccc1Cl	1.1% (inactive)
CCN1/C(=C/C(=S)Nc2ccccc2)Sc2ccccc21	0.64% (inactive)
OCCN1CCN(C(=S)c2ccc(-c3ccccc3)cc2)CC1	-0.85% (inactive)
CCn1c(CNS(=O)(=O)c2ccc(Cl)cc2)n[nH]c1=S	1.4% (inactive)
CC1(C)CC(=O)C/C(=N\NC(=O)c2cccs2)C1	-0.13% (inactive)
Cc1ccnc(-n2sc3ccccc3c2=O)n1	-1.29% (inactive)
Cc1nnc(SCC(=O)Nn2cnnc2)s1	1.95% (inactive)
